This is one part of a sample in which hits are shown more often than they occur.
H69AR inhibit – proliferation blockers of H69AR lung cancer cells, primary screen, cell-based, human, 86K library | H69AR lung tumor viability, ATP luminescence, 72 h; active compounds read low | AID 598, 2007 | hit rate 6% among 85,000 | viability, % at 10 µM;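 active means viability at or below 40%; inactive means viability above 40%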;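 further: multidrug resistant small cell line overexpressing MRP-1 efflux transporter; 100% = mean luminescence of untreated control wells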
Lung fibro prol – antiproliferative effect on LL 47 fibroblasts – human, LL 47 cells, CellTiter-Glo luminescence, primary screen | LL 47 human lung fibroblast viability, ATP luminescence; active compounds read low | viability, % at 10 µM | hit rate 1.1% among 85,000 | AID 719, 2007;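 active means viability at or below 50% in the single dose screen; inactive means viability above 50%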;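 further: compound exposure lasted 72 h before the ATP readout; 100% = median luminescence of untreated cell-only wells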
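Times – overnight cell rest, 72 h compound treatment at 37 °C · Test system – human lung fibroblast line LL 47, low passage · Amount – 1,150 cells in each well · Controls – cell-only wells, no compound · Doses – 0.1% DMSO in all compound wells · Measured by – CellTiter-Glo luminescence · Buffer or medium – IMEM plus 15% FBS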
HUVEC prolif 384 – inhibitors of HUVEC proliferation, primary screen, cell-based, 384-well. CellTiter-Glo luminescence, 72 h; active compounds read low. viability, % at 10 µM (by protocol). hit rate 1.1% among 86,000. AID 648, 2007;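 active means viability at or below 30%; inactive means viability above 30%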;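 further: 100% = median luminescence of DMSO-only cell control wells on each plate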
PTEN del growth – growth suppression of PTEN-null HCT116, primary screen, cell-based, CellTiter-Glo; AID 827, 2007; HCT116 PTEN-null viability, 60 h; active compounds read low; viability, % at 10 µM; hit rate 1.2% among 140,000;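 active means viability at or below a set limit, 4 SD under the median of all tested compounds, cut at about 3.7% in these data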;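 further: PTEN knockout HCT116 line with beta catenin targeted HCT116 as companion control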
HCT116 bCat-KO – primary screen for growth suppressors in beta-catenin knockout HCT116 cells (colon tumor, human); HCT116 beta-catenin knockout viability, CellTiter-Glo, 60 h; active compounds read low; viability, % at 10 µM; hit rate 1.5% among 140,000;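 active means viability at or under a set limit, the compound median less 4 SD, cut at about 6% in these data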;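 further: 0% = Hyamine 1622 control at 20 µM and 100% = untreated cell control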
* hit, by the source's call; · = no result given.

SMILES	H69AR inhibit	Lung fibro prol	HUVEC prolif 384	PTEN del growth	HCT116 bCat-KO
Cc1nc(Nc2nc(-c3ccccc3)cc(=O)[nH]2)nc2ccccc12	14*	13*	5.0*	·	·
COc1ccc2nc(NC(C)=O)sc2c1	105	98	108	93	88
Cc1oc2c(C)c(O)ccc2c(=O)c1-c1ccc2ccccc2n1	·	·	·	99	98
Fc1cccc(Cl)c1Cn1nnc(-c2ccc3c(c2)OCO3)n1	85	98	95	84	74
Cc1ccc(OCc2n[nH]c(=S)n2C2CCCCC2)cc1	37*	100	94	87	89
CC(C)c1ccc(O)c(NC(=O)c2ncn[nH]2)c1	82	100	97	92	95
Cc1cc(C)c2nc(N3CCCN(C(=O)c4ccco4)CC3)c(C#N)cc2c1	35*	97	98	8	11
O=C(NNc1nc2ccc(Cl)cc2s1)c1cc(-c2cccs2)nc2ccccc12	·	·	·	3.7*	4.2*
NC(=O)C1CCN(CC(=O)Nc2cccc(C(=O)Nc3cccc(C(F)(F)F)c3)c2)CC1	·	·	·	79	80
Cc1nn(-c2ccccc2)c(C)c1/C=N/NC(=O)CSc1nnc(SCc2ccc(Cl)cc2)s1	·	·	·	103	103
CC(CCc1ccccc1)NC(=O)COc1ccc(S(=O)(=O)N2CCOCC2)cc1[N+](=O)[O-] (configuration not stated)	·	·	·	74	72
COc1cc(OC)cc(C(=O)Nn2cc(C(=O)Nc3ccc(F)cc3F)c3ccccc3c2=O)c1	·	·	·	80	74
COc1cc(-c2nnn(CC(=O)N3CCOCC3)n2)cc(OC)c1OC	96	105	104	110	107
CC1CCC(C(=O)NC(C(=O)NCc2cccnc2)C(C)C)CC1 (configuration not stated)	·	·	·	104	102
Cc1nn(C)cc1/C=C(/C#N)C(N)=O	·	·	·	83	92
COC(=O)c1ccccc1NC(=O)c1c(O)c2cccc3c2n(c1=O)CCC3	105	104	116	·	·
COc1ccc(CCn2c(N3CCN(Cc4ccccc4)CC3)nc3c2c(=O)[nH]c(=O)n3C)cc1	33*	98	85	91	99
Cc1cc(NC(=O)CSc2nnc(-c3ccc4c(c3)OCCO4)o2)no1	2.4*	98	99	99	92
Cc1cc(C)nc(SCC(=O)N/N=C\C(Br)=C\c2ccccc2)n1	·	·	·	66	62
CCOc1cccc2sc(NC(=O)c3ccc(Br)s3)nc12	30*	97	86	59	58
CCN(CC)S(=O)(=O)c1cccc(NC(=O)Nc2cccc(C(F)(F)F)c2)c1	·	·	·	3.2*	4.2*
Cc1cc(C(=O)NCCCn2ccnc2)sc1-c1ccccc1	102	95	61	58	38
CCSc1nc(N)c(C#N)c(-c2ccco2)c1C#N	32*	84	80	86	87
Cc1ccc(-c2nc3cnccn3c2Nc2ccc3c(c2)OCCO3)o1	65	98	96	100	93
O=C(COc1ccc(Cl)cc1Cl)NN=C1CCCCC1	·	·	·	99	82
SMILES	H69AR inhibit	Lung fibro prol	HUVEC prolif 384	PTEN del growth	HCT116 bCat-KO
Clc1nc(-c2n[nH]nc2Cl)n[nH]1	·	·	·	92	94
Cc1ccccc1N1C(=O)CC(Sc2nnc(-c3ccccc3)o2)C1=O (configuration not stated)	1.8*	46*	85	97	84
Cc1cc(NCCCN2CCOCC2)n2nc(C)c(-c3ccc(F)cc3)c2n1	15*	80	73	67	70
CCOC(=O)c1cnc(SCC(=O)Nc2cc(OC)cc(OC)c2)nc1N	81	89	88	85	80
Oc1c(C(Nc2ccccn2)c2ccccn2)ccc2cccnc12 (configuration not stated)	6.4*	5.0*	55	2.5*	3.0*
O=C(Nc1ccccc1NC(=O)NC1CCCCC1)NC1CCCCC1	0.6*	51	3.6*	4	26
CCOc1ccccc1C1CC(=O)Nc2cc3c(cc21)OCO3 (configuration not stated)	·	·	·	18	18
N=c1c(C(=O)NCc2ccco2)cc2c(=O)n3ccccc3nc2n1Cc1ccc(Cl)cc1	26*	61	70	11	13
COc1cccc(-c2noc(N)c2C#N)c1	28*	97	100	96	91
NC(=O)NC(=O)CSc1nc(-c2ccccc2)c(-c2ccccc2)n1CC1CCCO1 (configuration not stated)	36*	95	112	88	96
CSc1ccc(C2C(C#N)=C(N)Oc3c2ccc(=O)c2c(C)oc(C)c32)cc1 (configuration not stated)	10*	95	64	80	76
Nc1c(C(=O)Nc2ccc3c(c2)OCCO3)nnn1CCc1ccccc1	37*	41*	63	30	40
CC(C)(C)c1ccc(S(=O)(=O)N2CCSC2)cc1	·	·	·	92	84
CCOC(=O)c1c(CN2CCN(C)CC2)oc2ccc(OC)cc12	88	105	92	97	98
O=C(CSc1ccccc1)Nc1ccc(-c2nc3ccccc3[nH]2)cc1	·	·	·	71	80
COC(=O)c1c(-c2ccc(Br)cc2)noc1N	29*	80	89	38	49
CCc1nc(SCC(=O)NCc2ccccc2)c2c(=O)n(C)c(=O)n(C)c2n1	27*	94	87	84	95
COC(=O)c1cn(CC(=O)N2C(C)CCCC2C)c2ccccc12 (configuration not stated)	75	109	99	99	96
CCCCNS(=O)(=O)c1ccc2nc(SCC(=O)Nc3sccc3C#N)[nH]c2c1	21*	94	50	54	47
COc1ccc(CNC(=O)C(C#N)c2nc3ccccc3nc2N2CCCC2)cc1 (configuration not stated)	34*	90	72	55	58
O=C(NC1CCCCC1)Sc1ccc(Cl)cc1	36*	83	62	33	66
Cc1ccc2oc(-c3cccc(NC(=O)c4cc(-n5cnnc5)ccc4Cl)c3)nc2c1	11*	51	58	94	88
COc1cc(Cl)c(S(=O)(=O)NCc2ccccn2)cc1Cl	110	102	92	105	105
CCOc1cc2[nH]c(=O)n(CCc3ccc(OC)c(OC)c3)c(=O)c2cc1OCC	36*	96	88	63	83
N#C/C(=C/c1ccc(N2CCCCCC2)o1)c1ccc(F)cc1	2.8*	11*	56	33	46
Cc1ccc(NC(=O)c2cc(N3C(=O)C=CC3=O)ccc2Cl)cc1C	·	·	·	104	103
COc1ccc(S(=O)(=O)N(C(C)=O)c2ccc(OC(C)=O)c3ccccc23)cc1[N+](=O)[O-]	·	·	·	2.8*	2.0*
CCCCCCC(=O)N(O)C1CC(=O)N(c2ccc(Br)cc2)C1=O (configuration not stated)	33*	81	82	80	78
